Values after ≈ are worked out from the molar mass of the structure shown.
Experiments:
Format in all cases: functional, cell-based
[1] = Cytotoxicity against human Hep G2 cells by MTT colorimetric method; settings: HepG2
Outline: (§1)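 Human cancer cell lines were obtained from ATCC. Cytotoxicity was measured by the MTT [3-(4,5-dimethylthiazol-2-yl)-2,5-diphenyltetrazolium bromide] colorimetric method.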

[2] = system: MCF7; test: Cytotoxicity against human MCF7 cells by MTT colorimetric method; outline: as §1
[3] = system: A549; test: Cytotoxicity against human A549 cells by MTT colorimetric method; outline: as §1
[4] = system: MDA-MB-231; test: Cytotoxicity against human MDA-MB-231 cells by MTT colorimetric method; outline: as §1

Row | SMILES | IC50 [1] | IC50 [2] | IC50 [3] | IC50 [4]
1 | C=C1C(=O)O[C@@H]2[C@@H]1C[C@H](OC(C)=O)[C@](C)(O)CC/C=C(\C)CC/C=C(\C)[C@@H]2OC(C)=O [CRASSOCOLIDE B] | 13.1 µg/mL (≈ 30.1 µM) | 10.3 µg/mL (≈ 23.7 µM) | 12.1 µg/mL (≈ 27.8 µM) | > 30 µg/mL
2 | C=C1C(=O)O[C@H]2C/C(C)=C/CC/C(C)=C/CC[C@@](C)(O)[C@@H](OC(C)=O)C[C@H]12 [CRASSOCOLIDE C] | > 30 µg/mL | > 30 µg/mL | > 30 µg/mL | > 30 µg/mL
3 | C=C1C(=O)O[C@H]2C/C(C)=C/CC/C(C)=C/CC[C@@](C)(O)[C@@H](O)C[C@H]12 [CRASSOCOLIDE D] | > 30 µg/mL | 15.3 µg/mL (≈ 45.7 µM) | 12.5 µg/mL (≈ 37.4 µM) | > 30 µg/mL
4 | C=C1C(=O)O[C@H]2C[C@@]3(C)O[C@@H]3CC/C(C)=C/C[C@@H](OC(C)=O)/C(C)=C/C[C@H]12 [CRASSOCOLIDE F] | 2.1 µg/mL (≈ 5.61 µM) | 7.4 µg/mL (≈ 19.8 µM) | 3.2 µg/mL (≈ 8.55 µM) | 8.8 µg/mL (≈ 23.5 µM)
5 | C=C1C(=O)O[C@@H]2[C@@H]1C[C@H](O)[C@](C)(O)CC/C=C(\C)CC/C=C(\C)[C@@H]2OC(C)=O [CRASSOLIDE A] | 3.1 µg/mL (≈ 7.9 µM) | 8.9 µg/mL (≈ 22.7 µM) | 11.9 µg/mL (≈ 30.3 µM) | 8.6 µg/mL (≈ 21.9 µM)
6 | COc1cccc2c1C(=O)c1c(O)c3c(c(O)c1C2=O)C[C@@](O)(C(=O)CO)C[C@@H]3O[C@H]1C[C@H](N)[C@H](O)[C@H](C)O1 [DOXORUBICIN] | 0.2 µg/mL (≈ 0.368 µM) | 0.3 µg/mL (≈ 0.552 µM) |  | 0.1 µg/mL (≈ 0.184 µM)
7 | C=C1C(=O)O[C@H]2C[C@]3(C)O[C@H]3CC/C(C)=C/CC/C(C)=C/C[C@H]12 [LOBOPHYTOLIDE] | 6.3 µg/mL (≈ 19.9 µM) | 2.3 µg/mL (≈ 7.27 µM) | 2.1 µg/mL (≈ 6.64 µM) | 2 µg/mL (≈ 6.32 µM)
